In ChEMBL document CHEMBL1154240, “Molecular-targeted antitumor agents. 19. Furospongolide from a marine Lendenfeldia sp. sponge inhibits hypoxia-inducible factor-1 activation in breast tumor cells” (J Nat Prod, 2008):
Active and inactive are the calls of the source. No cut-off for these calls is given here.

How the values were obtained:
[1] = target: T1, Hypoxia inducible factors; HIF-1-alpha, HIF-2-alpha (Homo sapiens, UniProt Q16665+Q99814); experiment: Inhibition of 1,10-phenanthroline-induced HIF1 activation in human PC3 cells after 16 hrs by pTK-HRE3-luciferase reporter gene assay; type: cell-based; details: pc-3
How it was run: (§1)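 Cells transiently transfected with the pHRE-TK-Luc reporter (HIF-1) or the CMV-driven pGL3-Control plasmid, given compound, then exposed for 16 h to hypoxia (1% O2/5% CO2/94% N2, 37°C) or 10 μM 1,10-phenanthroline. Luciferase read-out: % inhibition = (1 − treated/induced light output) × 100. One experiment in triplicate.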

[2] = target: T1, Hypoxia inducible factors; HIF-1-alpha, HIF-2-alpha; experiment: Inhibition of hypoxia-induced HIF1 activation in human PC3 cells after 16 hrs by pTK-HRE3-luciferase reporter gene assay; type: cell-based; details: pc-3; how it was run: as §1
MCF7 [3] = experiment: Cytotoxicity against human MCF7 cells under hypoxic condition after 48 hrs by natural red method; type: functional, cell-based; details: MCF7, 48 h
How it was run: (§2)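 Cells plated at 30,000/well in DMEM/F12 with 10% FCS and antibiotics and left overnight, then given compound in serum-free DMEM/F12. After a 30 min pre-exposure, incubation ran 48 h under normoxia (5% CO2/95% air) or hypoxia (1% O2/5% CO2/94% N2). Viability was read by neutral red, expressed as % inhibition, from one experiment in triplicate.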

MCF7 [4] = experiment: Cytotoxicity against human MCF7 cells under normoxic condition after 48 hrs by natural red method; type: functional, cell-based; details: MCF7, 48 h; how it was run: as §2
MDA-MB-231 [5] = experiment: Cytotoxicity against human MDA-MB-231 cells under hypoxic condition after 48 hrs by natural red method; type: functional, cell-based; details: MDA-MB-231, 48 h; how it was run: as §2
PC-3 [6] = experiment: Cytotoxicity against human PC3 cells under hypoxic condition after 48 hrs by natural red method; type: functional, cell-based; details: PC-3, 48 h; how it was run: as §2
PC-3 [7] = experiment: Cytotoxicity against human PC3 cells under normoxic condition after 48 hrs by natural red method; type: functional, cell-based; details: PC-3, 48 h; how it was run: as §2
T47D [8] = experiment: Cytotoxicity against human T47D cells under normoxic condition after 48 hrs by natural red method; type: functional, cell-based; how it was run: as §2
T47D [9] = experiment: Cytotoxicity against human T47D cells under hypoxic condition after 48 hrs by natural red method; type: functional, cell-based; how it was run: as §2
MDA-MB-231 [10] = experiment: Cytotoxicity against human MDA-MB-231 cells under normoxic condition after 48 hrs by natural red method; type: functional, cell-based; details: MDA-MB-231, 48 h; how it was run: as §2
[11] = target: T1, Hypoxia inducible factors; HIF-1-alpha, HIF-2-alpha; experiment: Inhibition of hypoxia-induced HIF1 activation in human T47D cells after 16 hrs by pTK-HRE3-luciferase reporter gene assay; type: cell-based; how it was run: as §1
[12] = target: T1, Hypoxia inducible factors; HIF-1-alpha, HIF-2-alpha; experiment: Inhibition of 1,10-phenanthroline-induced HIF1 activation in human T47D cells after 16 hrs by pTK-HRE3-luciferase reporter gene assay; type: cell-based; how it was run: as §1
T47D [13] = experiment: Inhibition of electron transport protein complex 4 in human T47D cells assessed as decrease in oxygen consumption at 30 uM pretreated for 2 hrs before TMPD/ascorbate addition by mitochondrial respiration assay; type: cell-based
How it was run: (§3)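 T47D cells permeabilized with 30 μM digitonin in Clark-electrode chamber containing buffer of 20 mM HEPES pH 7.3, 120 mM KCl, 2 mM KH2PO4, 2 mM MgCl2, 1 mM EGTA, 0.3% fat-free BSA. Substrates: 5 mM pyruvate + 5 mM malate (complex I), 5 mM succinate (complex II), 5 mM ascorbate + 0.2 mM TMPD (complex IV); rotenone and antimycin A as inhibitors. Oxygen consumption monitored.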

T47D [14] = experiment: Inhibition of electron transport protein complex 3 in human T47D cells assessed as decrease in oxygen consumption at 30 uM pretreated for 2 hrs before succinate addition by mitochondrial respiration assay; type: cell-based; how it was run: as §3
T47D [15] = experiment: Inhibition of electron transport protein complex 2 in human T47D cells assessed as decrease in oxygen consumption at 30 uM pretreated for 2 hrs before succinate addition by mitochondrial respiration assay; type: cell-based; how it was run: as §3
T47D [16] = experiment: Inhibition of electron transport protein complex 1 in human T47D cells assessed as decrease in oxygen consumption at 30 uM pretreated for 2 hrs before malate and pyruvate addition by mitochondrial respiration assay; type: cell-based; how it was run: as §3
T47D [17] = experiment: Inhibition of cellular respiration in human T47D cells assessed as oxygen consumption at 30 uM; type: functional, cell-based
How it was run: (§4)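 Intact T47D cells (5×10^6, equilibrated to 30°C) in 1 mL serum- and antibiotic-free DMEM/F12, with 17.5 mM glucose as substrate, in a Clark-type oxygen electrode. After 15 min baseline, compound in isopropyl alcohol injected at 3 min intervals. Oxygen consumption measured in triplicate; one-way ANOVA with Bonferroni post test.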

T47D [18] = experiment: Inhibition of cellular respiration in human T47D cells assessed as oxygen consumption at 10 uM; type: functional; how it was run: as §4
[19] = target: Aryl hydrocarbon receptor nuclear translocator (Homo sapiens) (UniProt P27540); experiment: Inhibition of hypoxia-induced nuclear HIF1beta in human T47D cells at 10 uM after 4 hrs by Western blot analysis; type: cell-based
Aryl hydrocarbon receptor nuclear translocator (Homo sapiens), sequence (P27540 whole entry): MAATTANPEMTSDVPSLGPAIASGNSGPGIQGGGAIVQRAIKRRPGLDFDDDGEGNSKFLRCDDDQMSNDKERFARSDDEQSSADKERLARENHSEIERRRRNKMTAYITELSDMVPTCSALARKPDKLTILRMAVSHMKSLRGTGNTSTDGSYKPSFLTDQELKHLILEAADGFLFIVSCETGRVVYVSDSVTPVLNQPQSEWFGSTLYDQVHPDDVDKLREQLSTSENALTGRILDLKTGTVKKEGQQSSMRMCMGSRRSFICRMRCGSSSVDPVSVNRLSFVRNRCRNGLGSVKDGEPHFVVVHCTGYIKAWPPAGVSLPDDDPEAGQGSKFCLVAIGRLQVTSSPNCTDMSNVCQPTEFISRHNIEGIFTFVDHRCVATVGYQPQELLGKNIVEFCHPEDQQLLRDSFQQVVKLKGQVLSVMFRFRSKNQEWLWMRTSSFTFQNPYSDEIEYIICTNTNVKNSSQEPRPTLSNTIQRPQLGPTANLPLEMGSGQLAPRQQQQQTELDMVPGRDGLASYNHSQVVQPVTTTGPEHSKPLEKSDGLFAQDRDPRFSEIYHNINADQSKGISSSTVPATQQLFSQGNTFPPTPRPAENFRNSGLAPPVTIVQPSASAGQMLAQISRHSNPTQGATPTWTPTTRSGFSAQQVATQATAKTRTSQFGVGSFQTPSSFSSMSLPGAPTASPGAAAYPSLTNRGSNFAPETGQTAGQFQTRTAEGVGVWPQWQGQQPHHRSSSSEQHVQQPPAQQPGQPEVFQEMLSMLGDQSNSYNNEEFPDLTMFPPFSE

[20] = target: Hypoxia-inducible factor 1-alpha (Homo sapiens) (UniProt Q16665); experiment: Inhibition of 1,10-phenanthroline-induced nuclear HIF1alpha in human T47D cells at 10 uM after 4 hrs by Western blot analysis; type: cell-based
Hypoxia-inducible factor 1-alpha (Homo sapiens), sequence (Q16665 whole entry, looked up): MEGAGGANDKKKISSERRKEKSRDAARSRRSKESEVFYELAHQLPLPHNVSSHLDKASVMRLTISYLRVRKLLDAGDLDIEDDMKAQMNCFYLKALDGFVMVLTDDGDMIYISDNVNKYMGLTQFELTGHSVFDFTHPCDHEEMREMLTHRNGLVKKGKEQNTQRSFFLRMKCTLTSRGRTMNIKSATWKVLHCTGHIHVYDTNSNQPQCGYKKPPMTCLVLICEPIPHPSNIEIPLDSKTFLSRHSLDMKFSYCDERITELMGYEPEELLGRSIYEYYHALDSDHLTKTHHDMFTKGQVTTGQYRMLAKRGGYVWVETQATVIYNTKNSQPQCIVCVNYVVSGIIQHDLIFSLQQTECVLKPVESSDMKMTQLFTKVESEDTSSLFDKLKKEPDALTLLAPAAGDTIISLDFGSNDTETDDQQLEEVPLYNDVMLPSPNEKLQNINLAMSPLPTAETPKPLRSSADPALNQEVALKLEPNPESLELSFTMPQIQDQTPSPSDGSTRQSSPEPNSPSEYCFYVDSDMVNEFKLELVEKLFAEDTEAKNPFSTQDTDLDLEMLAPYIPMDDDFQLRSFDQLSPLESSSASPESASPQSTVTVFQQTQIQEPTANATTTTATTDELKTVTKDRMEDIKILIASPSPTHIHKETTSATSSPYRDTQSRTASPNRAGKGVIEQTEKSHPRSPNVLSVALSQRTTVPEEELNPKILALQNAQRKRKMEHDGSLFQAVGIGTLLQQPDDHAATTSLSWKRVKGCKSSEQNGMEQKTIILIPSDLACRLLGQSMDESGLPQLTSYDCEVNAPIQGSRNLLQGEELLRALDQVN

[21] = target: T1, Hypoxia inducible factors; HIF-1-alpha, HIF-2-alpha; experiment: Inhibition of hypoxia-induced HIF1 activation in human T47D cells at 30 uM after 16 hrs by pTK-HRE3-luciferase reporter gene assay; type: cell-based; how it was run: as §1
T47D [22] = experiment: Cytotoxicity against human T47D cells under hypoxic conditions at 30 uM after 48 hrs by natural red method; type: functional; how it was run: as §2
T47D [23] = experiment: Inhibition of hypoxia-induced VEGF secretion in human T47D cells after 16 hrs by ELISA; type: functional, cell-based
How it was run: (§5)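 T47D plated at 356,000 cells/well and left overnight at 37°C. Compound added in serum-free DMEM/F12 for 30 min under air, then 16 h under hypoxia (1% O2/5% CO2/94% N2) or with 10 μM 1,10-phenanthroline. Secreted VEGF in conditioned medium was measured by ELISA and normalized to total lysate protein (BCA).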

T47D [24] = experiment: Inhibition of 1,10-phenanthroline-induced VEGF secretion in human T47D cells at 30 uM after 16 hrs by ELISA; type: functional, cell-based; how it was run: as §5
[25] = Selectivity for inhibition of hypoxia-induced HIF1 activation in human T47D cells over cytotoxicity to human T47D cells; type: toxicity, cell-based
[26] = target: Hypoxia-inducible factor 1-alpha (Homo sapiens) (UniProt Q16665); experiment: Inhibition of hypoxia-induced nuclear HIF1alpha in human T47D cells at 10 uM after 4 hrs by Western blot analysis; type: cell-based
[27] = Selectivity ratio of IC50 for inhibition of hypoxia-induced HIF1 activation in human T47D cells to IC50 for cytotoxicity to human T47D cells; type: toxicity, cell-based; details: read-out: Ratio IC50

| IC50 [1] [nM] | IC50 [2] [nM] | IC50 [11] [nM] | IC50 [12] [nM] | Structure (SMILES) | IC50 (MCF7 [3]) [nM] | IC50 (MCF7 [4]) [nM] | IC50 (MDA-MB-231 [5]) [nM] | IC50 (PC-3 [6]) [nM] | IC50 (PC-3 [7]) [nM] | IC50 (T47D [8]) [nM] | IC50 (T47D [9]) [nM] | IC50 (MDA-MB-231 [10]) [nM] | other results |
| --- | --- | --- | --- | --- | --- | --- | --- | --- | --- | --- | --- | --- | --- |
| 1000 | 900 | 500 | 200 | CC(=O)C1=CC[C@H]2[C@]3(C)CC[C@H]4C(C)(C)CCC[C@]4(CO)[C@H]3CC(=O)[C@]2(C)[C@H]1C=O | 600 | 600 | 300 | 1100 | 800 | 1200 | 1800 | 300 | – |
| 9000 | 7700 | 2700 | 1000 | COC(=O)[C@]12CCCC(C)(C)[C@@H]1CC[C@@]1(C)[C@@H]3CC=C(C(C)=O)[C@H](C=O)[C@@]3(C)C(=O)C[C@@H]12 | 6800 | 6100 | 2000 | 10200 | 6400 | 5500 | 10800 | 1900 | – |
| > 30000 | > 30000 | 2900 | 10900 | C/C(=C\CCc1ccoc1)CC/C=C(\C)CCCC1=CC(=O)OC1 [FUROSPONGOLIDE] | > 30000 | 29000 | > 30000 | > 30000 | > 30000 | 14000 | > 30000 | > 30000 | Activity (T47D [13]): inactive; Activity (T47D [14]): inactive; Activity (T47D [15]): inactive; Activity (T47D [16]): Active; inhibition (T47D [17]): Active; inhibition at 10 µM (T47D [18]): 38%; inhibition [19]: Active; inhibition [20]: inactive; inhibition [21]: 97%; inhibition at 30 µM (T47D [22]): 26%; inhibition (T47D [23]): Dose-dependent effect; inhibition (T47D [24]): inactive; selectivity ratio [25]: > 10; inhibition [26]: Active |
| 800 | 500 | 400 | 200 | CC(=O)C1=CC[C@H]2[C@]3(C)CC[C@H]4C(C)(C)CCC[C@]4(CO)[C@H]3C[C@H](O)[C@]2(C)[C@H]1C=O | 700 | – | – | 900 | – | 1000 | 1600 | – | selectivity ratio [27]: 3 |
